As a reminder, the MIC90 is an inhibitory concentration at the 90% level, which refers to growth in some studies and to a panel of isolates in others. A lower MIC90 goes with greater potency.

Drawing on ChEMBL document CHEMBL4118066, “QSAR-driven design, synthesis and discovery of potent chalcone derivatives with antitubercular activity” (Eur J Med Chem, 2017), this text covers MIC90 for 24 compounds.

Test [1] concerns Mycobacterium tuberculosis. In words: Antitubercular activity against rifampin-resistant Mycobacterium tuberculosis H37Rv ATCC 35838 after 7 days under normoxic condition by microplate Alamar blue assay. The test is classed as functional. The conditions noted are these: H37Rv ATCC 35838, 168 h. A digest of the protocol:
(§1)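 Replicating, normoxic cultures in Middlebrook 7H12 medium, exposed to compound for 7 d at 37 °C. Resazurin plus Tween 80 then added for a further 24 h at 37 °C. Fluorescence read at ex/em 530/590 nm. MIC is the lowest concentration giving 90% lower fluorescence than controls.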

Test [2] relates to Mycobacterium tuberculosis. Description: Antitubercular activity against isoniazid-resistant Mycobacterium tuberculosis H37Rv ATCC 35822 after 7 days under normoxic condition by microplate Alamar blue assay. The class given is functional. The note with it: H37Rv ATCC 35822, 168 h. A digest of the protocol: as §1
(The colour change of resazurin is a common sign of viable cells or microbes.)

Molecules are shown by their SMILES. ≈ marks a conversion by molar mass, not a printed value.

For `O=C(/C=C/c1ccc([N+](=O)[O-])o1)c1ccc(Br)cc1`, the MIC90 worked out at 0.76 µM (≈ 0.245 µg/mL) in test [1] and 0.58 µM (≈ 0.187 µg/mL) in test [2].

Take `O=C(/C=C/c1ccc([N+](=O)[O-])o1)c1ccc(N2CCCCC2)cc1`: the MIC90 in test [1] was 0.07 µM (≈ 0.0228 µg/mL); in test [2], less than 0.03 µM.

Consider `O=C(/C=C/c1ccc([N+](=O)[O-])o1)c1ccc(N2CCOCC2)cc1`, for which the MIC90 in test [1] amounted to 0.55 µM (≈ 0.181 µg/mL); in test [2] it was 0.11 µM (≈ 0.0361 µg/mL).

In the case of `COc1ccc(/C=C/C(=O)c2cccc(Br)c2)cc1`, the figures for the MIC90 in test [1] and in test [2] were 9.28 µM (≈ 2.94 µg/mL) and 4.94 µM (≈ 1.57 µg/mL), respectively.

Consider `COc1ccc(/C=C/C(=O)c2cccc(I)c2)cc1`, for which the values for the MIC90 in test [1] and in test [2] were 8.31 µM (≈ 3.03 µg/mL) and 7.75 µM (≈ 2.82 µg/mL), respectively.

For the compound `CC(C)(C)c1ccc(C(=O)/C=C/c2ccc([N+](=O)[O-])s2)cc1`, the values for the MIC90 in test [1] and in test [2] were 0.14 µM (≈ 0.0442 µg/mL) and 0.15 µM (≈ 0.0473 µg/mL), respectively.

With `Cc1cccc(C(=O)/C=C/c2ccc([N+](=O)[O-])o2)c1`, the MIC90 in test [1] is 3.78 µM (≈ 0.972 µg/mL); in test [2], 1.93 µM (≈ 0.496 µg/mL).

Regarding `O=C(/C=C/c1ccc([N+](=O)[O-])o1)c1ccc(-n2ccnc2)cc1`, the results for the MIC90 in test [1] and in test [2] were 1.19 µM (≈ 0.368 µg/mL) and 1.44 µM (≈ 0.445 µg/mL), respectively.

For `O=C(/C=C/c1ccc([N+](=O)[O-])o1)c1ccc(N2CCNCC2)cc1`, the MIC90 in test [1] was 0.76 µM (≈ 0.249 µg/mL); in test [2] it was 0.19 µM (≈ 0.0622 µg/mL).

Regarding `Cc1ccc(C(=O)/C=C/c2ccc([N+](=O)[O-])s2)cc1`, the MIC90 was 1.21 µM (≈ 0.331 µg/mL) in test [1] and 0.96 µM (≈ 0.262 µg/mL) in test [2].

In the case of `O=C(/C=C/c1ccc([N+](=O)[O-])o1)c1ccc(C2CCCCC2)cc1`, the MIC90 amounted to 1.12 µM (≈ 0.364 µg/mL) in test [1] and 1.23 µM (≈ 0.4 µg/mL) in test [2].

In the case of `O=C(/C=C/c1ccc([N+](=O)[O-])o1)c1ccc(I)cc1`, the values for the MIC90 in test [1] and in test [2] were 1.18 µM (≈ 0.436 µg/mL) and 1.08 µM (≈ 0.399 µg/mL), respectively.

Take `CC(C)(C)c1ccc(C(=O)/C=C/c2ccc([N+](=O)[O-])o2)cc1`: the MIC90 is 0.29 µM (≈ 0.0868 µg/mL) in test [1] and 0.22 µM (≈ 0.0659 µg/mL) in test [2].

In the case of `Cc1ccccc1C(=O)/C=C/c1ccc([N+](=O)[O-])o1`, the MIC90 in test [1] is 1.08 µM (≈ 0.278 µg/mL); in test [2] it was 1.07 µM (≈ 0.275 µg/mL).

With `CSc1ccc(C(=O)/C=C/c2ccc([N+](=O)[O-])s2)cc1`, the MIC90 in test [1] is 0.14 µM (≈ 0.0428 µg/mL); in test [2], 0.22 µM (≈ 0.0672 µg/mL).

`O=C(/C=C/c1ccc([N+](=O)[O-])o1)c1ccc(-c2ccccc2)cc1`: the MIC90 in test [1] was found to be 3.45 µM (≈ 1.1 µg/mL); in test [2] it was 0.29 µM (≈ 0.0926 µg/mL).

As to `O=C(/C=C/c1ccc([N+](=O)[O-])s1)c1ccc(-n2ccnc2)cc1`, the MIC90 in test [1] turned out to be 0.6 µM (≈ 0.195 µg/mL); in test [2] it was 0.3 µM (≈ 0.0976 µg/mL).

With `CCCCc1ccc(C(=O)/C=C/c2ccc([N+](=O)[O-])s2)cc1`, the MIC90 in test [1] came to 0.48 µM (≈ 0.151 µg/mL); in test [2], 0.31 µM (≈ 0.0978 µg/mL).

As to `CCCCc1ccc(C(=O)/C=C/c2ccc([N+](=O)[O-])o2)cc1`, the MIC90 in test [1] amounted to 4.7 µM (≈ 1.41 µg/mL); in test [2] it was 2.23 µM (≈ 0.667 µg/mL).

Turning to `O=C(/C=C/c1ccc(Cl)s1)c1ccc(-n2ccnc2)cc1`, the MIC90 in test [1] was 8.89 µM (≈ 2.8 µg/mL); in test [2], 9.03 µM (≈ 2.84 µg/mL).

Take `O=C(/C=C/c1ccc([N+](=O)[O-])o1)c1cccc(Br)c1`: the MIC90 in test [1] came out at 1.88 µM (≈ 0.606 µg/mL); in test [2], 1.12 µM (≈ 0.361 µg/mL).

As for `CSc1ccc(C(=O)/C=C/c2ccc([N+](=O)[O-])o2)cc1`, the MIC90 in test [1] came to 0.24 µM (≈ 0.0694 µg/mL); in test [2] it was 0.8 µM (≈ 0.231 µg/mL).

On to `NNC(=O)c1ccncc1` [ISONIAZID], for which the MIC90 in test [2] was greater than 5 µM.

As for `CO[C@H]1/C=C/O[C@@]2(C)Oc3c(C)c(O)c4c(O)c(c(/C=N/N5CCN(C)CC5)c(O)c4c3C2=O)NC(=O)/C(C)=C\C=C\[C@H](C)[C@H](O)[C@@H](C)[C@@H](O)[C@@H](C)[C@H](OC(C)=O)[C@@H]1C` [RIFAMPIN], the MIC90 in test [1] is greater than 1 µM.
